Source: ChEMBL document CHEMBL1152173, “Synthesis and in vitro evaluation of the antifungal activities of dihydropyrimidinones” (2008)
Active and inactive are the calls of the source. No cut-off for these calls is given here.

Legend:
Format in all cases: functional
[1] = system: Trichoderma hamatum; assay: Antifungal activity against Trichoderma hamatum assessed as radial growth at 7% after 72 hrs by poison food technique of Flack relative to control
Procedure, shortened: (§1)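 Acetone stock added to molten sterilized PDA to final 0.5–7%, plated in 90 mm dishes with compound-free plates as control. Each plate was inoculated with a 9 mm disc from a 4-day-old culture, incubated at 25 ± 1 °C, and colony diameter measured at 24 h intervals. % inhibition = (control − treatment)/control × 100; three replicates averaged.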

[2] = system: Trichoderma koningii; assay: Antifungal activity against Trichoderma koningii assessed as radial growth at 3% after 24 hrs by poison food technique of Flack
Procedure, shortened: (§2)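 Poisoned-food method: acetone stock mixed into molten sterilized potato dextrose agar to final 0.5, 1, 3, 5 or 7%, poured into 90 mm plates. Plates were inoculated with a 9 mm mycelial disc from a 4-day-old pure culture and incubated at 25 ± 1 °C. Colony diameter (mm) was read every 24 h; mean of three replicates.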

[3] = system: Trichoderma koningii; assay: Antifungal activity against Trichoderma koningii assessed as radial growth at 5% after 24 hrs by poison food technique of Flack; procedure, shortened: as §2
[4] = system: Trichoderma koningii; assay: Antifungal activity against Trichoderma koningii assessed as radial growth at 7% after 24 hrs by poison food technique of Flack; procedure, shortened: as §2
[5] = system: Trichoderma koningii; assay: Antifungal activity against Trichoderma koningii assessed as radial growth at 5% after 48 hrs by poison food technique of Flack; procedure, shortened: as §2
[6] = system: Trichoderma koningii; assay: Antifungal activity against Trichoderma koningii assessed as radial growth at 7% after 48 hrs by poison food technique of Flack; procedure, shortened: as §2
[7] = system: Trichoderma koningii; assay: Antifungal activity against Trichoderma koningii assessed as radial growth at 5% after 48 hrs by poison food technique of Flack relative to control; procedure, shortened: as §1
[8] = system: Trichoderma hamatum; assay: Antifungal activity against Trichoderma hamatum assessed as radial growth at 5% after 24 hrs by poison food technique of Flack; procedure, shortened: as §2
[9] = system: Trichoderma hamatum; assay: Antifungal activity against Trichoderma hamatum assessed as radial growth at 7% after 48 hrs by poison food technique of Flack; procedure, shortened: as §2
[10] = system: Trichoderma hamatum; assay: Antifungal activity against Trichoderma hamatum assessed as radial growth at 7% after 72 hrs by poison food technique of Flack; procedure, shortened: as §2
[11] = system: Aspergillus niger; assay: Antifungal activity against Aspergillus niger assessed as radial growth at 7% after 24 hrs by poison food technique of Flack
Procedure, shortened: (§3)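 Poisoned-food assay on potato dextrose agar. Compound stock in acetone was added to molten sterilized PDA to a final 0.5, 1, 3, 5 or 7%, then 20 mL was poured per 90 mm plate. Each plate was inoculated with a 9 mm mycelial disc from a 4-day-old pure culture and incubated at 25 ± 1 °C. Colony diameter (mm) was read every 24 h; mean of three replicates.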

[12] = system: Aspergillus niger; assay: Antifungal activity against Aspergillus niger assessed as radial growth at 0.5% after 24 hrs by poison food technique of Flack relative to control
[13] = system: Aspergillus niger; assay: Antifungal activity against Aspergillus niger assessed as radial growth at 0.5% after 48 hrs by poison food technique of Flack relative to control
[14] = system: Aspergillus niger; assay: Growth promotion of Aspergillus niger assessed as radial growth at 1% after 48 hrs by poison food technique of Flack relative to control
Procedure, shortened: (§4)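 Growth increase in poisoned PDA plates (acetone stock, final 0.5 or 1%) against untreated control plates. Inoculum was a 9 mm mycelial disc from a 4-day-old culture, incubated at 25 ± 1 °C, with colony diameter read every 24 h. Where treated growth exceeded control, percentage increase over control was recorded; average of three replicates.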

[15] = system: Aspergillus niger; assay: Growth promotion of Aspergillus niger assessed as radial growth at 1% after 72 hrs by poison food technique of Flack relative to control; procedure, shortened: as §4
[16] = system: Aspergillus niger; assay: Growth promotion of Aspergillus niger assessed as radial growth at 0.5% after 24 hrs by poison food technique of Flack relative to control; procedure, shortened: as §4
[17] = system: Aspergillus niger; assay: Growth promotion of Aspergillus niger assessed as radial growth at 0.5% after 48 hrs by poison food technique of Flack relative to control; procedure, shortened: as §4
[18] = system: Aspergillus niger; assay: Growth promotion of Aspergillus niger assessed as radial growth at 0.5% after 72 hrs by poison food technique of Flack relative to control; procedure, shortened: as §4
[19] = system: Trichoderma hamatum; assay: Antifungal activity against Trichoderma hamatum assessed as radial growth at 5% after 48 hrs by poison food technique of Flack; procedure, shortened: as §2
[20] = system: Trichoderma koningii; assay: Growth promotion of Trichoderma koningii assessed as radial growth at 1% after 48 hrs by poison food technique of Flack relative to control
[21] = system: Trichoderma koningii; assay: Growth promotion of Trichoderma koningii assessed as radial growth at 0.5% after 24 hrs by poison food technique of Flack relative to control
[22] = system: Trichoderma koningii; assay: Growth promotion of Trichoderma koningii assessed as radial growth at 0.5% after 48 hrs by poison food technique of Flack relative to control
[23] = system: Trichoderma koningii; assay: Growth promotion of Trichoderma koningii assessed as radial growth at 0.5% after 72 hrs by poison food technique of Flack relative to control
[24] = system: Trichoderma hamatum; assay: Growth promotion of Trichoderma hamatum assessed as radial growth at 0.5% after 72 hrs by poison food technique of Flack relative to control
[25] = system: Aspergillus niger; assay: Antifungal activity against Aspergillus niger assessed as radial growth at 7% after 48 hrs by poison food technique of Flack; procedure, shortened: as §3
[26] = system: Aspergillus niger; assay: Antifungal activity against Aspergillus niger assessed as radial growth at 7% after 72 hrs by poison food technique of Flack; procedure, shortened: as §3
[27] = system: Trichoderma koningii; assay: Growth promotion of Trichoderma koningii assessed as radial growth at 1% after 24 hrs by poison food technique of Flack relative to control
[28] = system: Trichoderma koningii; assay: Growth promotion of Trichoderma koningii assessed as radial growth at 1% after 72 hrs by poison food technique of Flack relative to control
[29] = system: Aspergillus niger; assay: Antifungal activity against Aspergillus niger assessed as radial growth at 3% after 24 hrs by poison food technique of Flack; procedure, shortened: as §3
[30] = system: Aspergillus niger; assay: Antifungal activity against Aspergillus niger assessed as radial growth at 5% after 24 hrs by poison food technique of Flack; procedure, shortened: as §3
[31] = system: Trichoderma hamatum; assay: Growth promotion of Trichoderma hamatum assessed as radial growth at 1% after 24 hrs by poison food technique of Flack relative to control
[32] = system: Trichoderma hamatum; assay: Growth promotion of Trichoderma hamatum assessed as radial growth at 1% after 48 hrs by poison food technique of Flack relative to control
[33] = system: Trichoderma hamatum; assay: Growth promotion of Trichoderma hamatum assessed as radial growth at 0.5% after 24 hrs by poison food technique of Flack relative to control; procedure, shortened: as §4
[34] = system: Trichoderma hamatum; assay: Growth promotion of Trichoderma hamatum assessed as radial growth at 0.5% after 48 hrs by poison food technique of Flack relative to control
[35] = system: Aspergillus niger; assay: Growth promotion of Aspergillus niger assessed as radial growth at 1% after 24 hrs by poison food technique of Flack relative to control; procedure, shortened: as §4
[36] = system: Aspergillus niger; assay: Antifungal activity against Aspergillus niger assessed as radial growth at 5% after 48 hrs by poison food technique of Flack; procedure, shortened: as §3

SMILES	inhibition (INH) [1] [%]	Activity [3]	Activity [4]	inhibition (INH) [7] [%]	Activity [8]	Activity [9]	Activity [11]	inhibition (INH) [12] [%]	inhibition (INH) [13] [%]	Activity [14] [%]	Activity [15] [%]	Activity [16] [%]	Activity [17] [%]	Activity [18] [%]	Activity [20] [%]	Activity [21] [%]	Activity [22] [%]	Activity [23] [%]	Activity [25]	Activity [26]	also measured
CCOC(=O)C1=C(C)NC(=O)NC1c1ccccc1 (configuration not stated)	100	Active	Active	100	Active	Active	Active	0	0	13.37	7.76	19.44	64.39	27.63	–	–	–	–	–	–	Activity [2]: Active; Activity [5]: Active; Activity [6]: Active; Activity [10]: Active
CCOC(=O)C1=C(C)NC(=S)NC1c1ccccc1O (configuration not stated)	98.35	Active	Active	91.4	Active	Active	–	0	0	94.34	104.34	90.09	129.68	93.61	113.53	19.71	53.12	1.25	–	–	Activity [19]: Active; Activity [24]: 0.42%
CCOC(=O)C1=C(C)NC(=S)NC1c1ccccc1 (configuration not stated)	95.98	–	–	87.34	–	Active	Active	0	0	50	75.75	133	96.9	106.06	3.92	36.06	16.26	2.97	Active	Active	Activity [27]: 26.94%; Activity [28]: 2.97%
CCOC(=O)C1=C(C)NC(=O)NC1c1ccc(N(C)C)cc1 (configuration not stated)	93.82	Active	Active	87.09	–	–	Active	38.28	41.66	–	–	–	–	–	–	–	–	–	Active	Active	Activity [29]: Active; Activity [30]: Active; Activity [31]: 3.15%; Activity [32]: 1.5%; Activity [33]: 8.97%; Activity [34]: 3.3%
CCOC(=O)C1=C(C)NC(=O)NC1c1ccccc1O (configuration not stated)	96.78	–	Active	70.83	–	Active	Active	0	34.75	–	–	3.2	–	–	–	6.49	11.97	6.37	Active	–	Activity [6]: Active; Activity [27]: 5.79%; Activity [35]: 7.4%; Activity [33]: 5.68%; Activity [34]: 19.53%; Activity [24]: 4.07%
CCOC(=O)C1=C(C)NC(=S)NC1c1ccc(N(C)C)cc1 (configuration not stated)	97.57	–	Active	86.21	Active	Active	Active	0	0	86.6	92.07	60	103.2	100	18.21	15.38	18.75	2.7	Active	Active	Activity [19]: Active; Activity [30]: Active; Activity [36]: Active; Activity [28]: 1.35%
